Consider 20 compounds from ChEMBL document CHEMBL1140415, “Synthesis, anti-HIV activity, and metabolic stability of new alkenyldiarylmethane HIV-1 non-nucleoside reverse transcriptase inhibitors” (J Med Chem, 2005).

In series [1] the test system is Human immunodeficiency virus 1. Kind of series: In vitro anti-HIV activity against HIV-1 IIIB infected in MT-4 cells using MTT assay. The conditions noted are these: Human immunodeficiency virus 1, MT4. Type of series: functional, organism-based. In outline:
(§1)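 MT-4 cells infected with HIV-1 strain IIIB or HIV-2 strain ROD. Protection from viral cytopathicity was read by MTT. Triplicate tests.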
In general terms: Tetrazolium dyes change colour on reduction, which living cells bring about.

Series [2] is described as follows: In vitro hydrolytic stability in rat plasma, expressed as t1/2. Type of series: ADME, cell-free. In outline:
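1,1-Diphenylethylene (2.1–5.1 mg) or benzophenone (2.1 mg) served as internal standard. Hydrolysis of the methyl ester was followed, and t1/2 is given in min ± SD from triplicate tests.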

Another series relates to MT4. Kind of series: Cytotoxic concentration against mock infected in MT-4 cells. It is filed as functional. Particulars: Homo sapiens. A digest of the protocol: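 Uninfected (mock-infected) MT-4 cells, run alongside the MTT antiviral assay. Triplicate tests.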
Series [3] addresses Human immunodeficiency virus type 1 reverse transcriptase (Human immunodeficiency virus 1, UniProt Q72547). The experiment in a line: Inhibition of recombinant HIV-1 reverse transcriptase activity.
For another series, the system named is CEM-SS. The experiment in a line: Cytotoxic concentration against mock infected in CEM-SS cells. Type of series: functional. Particulars: Homo sapiens. A digest of the protocol:
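Mock-infected CEM-SS cells, tested alongside the HIV-1 RF cytoprotection (MTS) assay. Data come from triplicate tests.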

Series [4] has as its system Human immunodeficiency virus 1. Kind of series: In vitro anti-HIV activity against HIV-1RF infected in CEM-SS cells using MTS cytoprotection assay. Particulars: Human immunodeficiency virus 1, CEM-SS. It is filed as functional, organism-based.
Series [5] deals with Human immunodeficiency virus 2. Kind of series: In vitro anti-HIV activity against HIV-2ROD infected in MT-4 cells using MTT assay. It is filed as functional, organism-based. Particulars: Human immunodeficiency virus 2, MT4. In outline: as §1
A short description of series [6]: In vitro hydrolytic stability in rat plasma, expressed as t1/2; Not hydrolyzed. It is filed as ADME, cell-free. In outline:
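Compounds (4.3–9.3 mg) were incubated in rat plasma in vitro. 1,1-Diphenylethylene (2.1–5.1 mg) or benzophenone (2.1 mg) served as internal standard. Hydrolysis of the methyl ester was followed, and t1/2 is given in min ± SD from triplicate tests.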

On to `COC(=O)CCC/C=C(\c1cccc(C#N)c1)c1cc(Cl)c(OC)c(C(=O)OC)c1`, for which the EC50 in series [1] was 8.55 µM; in series [4], 7.1 µM. Also, the half-life in series [2] was found to be 26.4 s. Further, the CC50 with MT4 stood at 213 µM; in the series on CEM-SS, 20.2 µM. The IC50 in series [3] came to 0.75 µM.

Consider `COC(=O)CCC/C=C(\c1cccc(C#N)c1)c1cc(Cl)ccc1OC`, for which the EC50 was > 67.6 µM in series [5], 9.11 µM in series [1] and 7 µM in series [4]. The half-life in series [2] stood at 25.2 s. Also, the cytotoxic concentration (CC50) in the series with MT4 is ≥ 45.2 µM; with CEM-SS, 16.3 µM. Also, the IC50 in series [3] was 7.58 µM.

As for `COC(=O)c1cc(/C(=C\CCN2CCOC2=O)c2cc(F)cc(C(F)(F)F)c2)cc(C)c1OC`, the EC50 in series [5] was > 22.6 µM; in series [1], 9.6 µM; in series [4], 8.3 µM. The half-life in series [2] amounted to 563 s. The CC50 with MT4 was 24.7 µM; in the series on CEM-SS it was 15 µM. The half-maximal inhibitory concentration (IC50) in series [3] was determined as 15.7 µM.

For the compound `COC(=O)CCC/C=C(\c1cccc(C#N)c1)c1cc(C)c(OC)c(C(=O)OC)c1`, the half-maximal effective concentration (EC50) in series [5] was > 169 µM; in series [1], 12.8 µM; in series [4], > 100 µM. Moreover, the half-life in series [2] came to 42.6 s. Also, the values for the CC50 in the series on MT4 and in the series on CEM-SS were 153 µM and 23.3 µM, respectively. Further, the IC50 in series [3] is 0.84 µM.

For `COC(=O)CCC/C=C(/c1ccc(OC)c(OC)c1)c1cc(C)c(OC)c(C(=O)OC)c1`, in series [3], the IC50 is 0.074 µM. This compound also gave a CC50 in the series on CEM-SS of 1.14 µM. This compound returned a 50% effective concentration (EC50) in series [4] of 0.21 µM.

On to `COC(=O)CCC/C=C(\c1cc(F)cc(C(F)(F)F)c1)c1cc(C)c(OC)c(C(=O)OC)c1`, for which the EC50 was > 5.89 µM in series [5], > 5.51 µM in series [1] and > 5 µM in series [4]. Also, the 50% cytotoxic concentration (CC50) was 5.7 µM in the series on MT4 and > 5 µM in the series on CEM-SS. Also, the IC50 in series [3] was > 100 µM.

As to `COC(=O)CCC/C=C(/c1cc(F)cc(C(F)(F)F)c1)c1cc(C)c(OC)c(C(=O)OC)c1`, the values for the EC50 in series [5], in series [1] and in series [4] were 10.6 µM, 2.54 µM and 7.3 µM, respectively. Also, the half-life in series [2] was 261 s. For the same compound, the values for the CC50 in the series on MT4 and in the series with CEM-SS were 113 µM and 12 µM, respectively. For the same compound, the IC50 in series [3] is 55.3 µM.

On to `COC(=O)CCC/C=C(\c1cc(C)c(OC)c(C(=O)OC)c1)c1cc(Cl)ccc1OC`, for which the half-maximal effective concentration (EC50) is > 14.5 µM in series [5], > 18.8 µM in series [1] and > 100 µM in series [4]. Besides, in series [2], the half-life was 28.2 s. The CC50 in the series on MT4 is 18.8 µM; in the series on CEM-SS, 8.3 µM. The half-inhibitory concentration (IC50) in series [3] was > 100 µM.

Turning to `COC(=O)CCC/C=C(\c1cc(F)cc(C(F)(F)F)c1)c1cc(C)c2onc(OC)c2c1`, the IC50 in series [3] was 0.9 µM.

For `COc1ccc(/C(=C\CCN2CCOC2=O)c2cc(F)cc(C(F)(F)F)c2)cc1OC`, the EC50 in series [5] was > 13.4 µM; in series [1] it was > 18.5 µM; in series [4], > 100 µM. For the same compound, the T1/2 entry in series [6] is “Not hydrolyzed”. The CC50 with MT4 turned out to be 18.5 µM; with CEM-SS, 14.5 µM. The IC50 in series [3] was determined as 97.8 µM.

`COC(=O)CCC/C=C(\c1cc(F)cc(C(F)(F)F)c1)c1cc(Cl)c(OC)c(C(=O)OC)c1`: in series [3], the IC50 is > 100 µM. The half-maximal cytotoxic concentration (CC50) in the series with CEM-SS worked out at 16.1 µM. For the same compound, the EC50 in series [4] is > 100 µM.

`COC(=O)CCC/C=C(/c1cc(Cl)c(OC)c(C(=O)OC)c1)c1cc(Cl)ccc1OC`: the concentration for a half-maximal effect (EC50) in series [5] is > 5.41 µM; in series [1], > 5.41 µM; in series [4], > 100 µM. The compound also registered a half-life in series [2] of 46.2 s. Moreover, the CC50 in the series on MT4 came to 5.41 µM; with CEM-SS, 9.3 µM. Besides, the half-maximal inhibitory concentration (IC50) in series [3] is > 100 µM.

On to `COC(=O)CCC/C=C(/c1cc(C)c2on(C)c(=O)c2c1)c1cc(Cl)ccc1OC`, for which the EC50 was > 28.8 µM in series [5], > 28.8 µM in series [1] and > 100 µM in series [4]. Also, the half-life in series [2] stood at 28.8 s. For the same compound, the CC50 was > 28.8 µM with MT4 and 13 µM in the series with CEM-SS. Moreover, the IC50 in series [3] stood at 8.2 µM.

For the compound `COC(=O)CCC/C=C(\c1cc(F)cc(C(F)(F)F)c1)c1cc(C)c2on(C)c(=O)c2c1`, the EC50 in series [5] was > 43.2 µM; in series [1] it was > 35.7 µM; in series [4], > 100 µM. This compound also showed a half-life in series [2] of 52.2 s. The values for the CC50 in the series on MT4 and in the series with CEM-SS were 39.8 µM and 16.8 µM, respectively. Moreover, the half-maximal inhibitory concentration (IC50) in series [3] is > 100 µM.

As for `COC(=O)c1cc(C(=CCCN2CCOC2=O)c2ccc(OC)c(OC)c2)cc(C)c1OC`, the values for the concentration giving a half-maximal response (EC50) in series [5], in series [1] and in series [4] were > 35.4 µM, > 33.8 µM and > 100 µM, respectively. The compound also displayed a half-life in series [2] of 47.4 s. The CC50 was 82.5 µM with MT4 and 4.79 µM with CEM-SS. In series [3], the IC50 was > 100 µM.

For `COC(=O)c1cc(C(=CCCN2CCOC2=O)c2cc(Br)c(OC)c(C(=O)OC)c2)cc(Br)c1OC`, the EC50 in series [4] came out at 0.02 µM.

On to `COc1ccc(/C(=C\CCN2CCOC2=O)c2cc(F)ccc2C(F)(F)F)cc1OC`, for which, in series [6], the T1/2 entry was “Not hydrolyzed”. In addition, the IC50 in series [3] is > 100 µM. In the series with CEM-SS, this compound showed a CC50 of 26.7 µM. The EC50 in series [4] is > 100 µM.

Consider `COC(=O)CCC/C=C(\c1cccc(C#N)c1)c1cc(C)c2onc(OC)c2c1`, for which the values for the EC50 in series [5], in series [1] and in series [4] were > 5.63 µM, > 2.05 µM and > 100 µM, respectively. The compound further yielded a half-life in series [2] of 87.6 s. The CC50 with MT4 was determined as 4.69 µM; in the series with CEM-SS, 0.8 µM. Besides, in series [3], the 50% inhibitory concentration (IC50) came to 5.7 µM.

In the case of `COC(=O)CCC/C=C(/c1cc(C)c(OC)c(C(=O)OC)c1)c1cc(Cl)ccc1OC`, the EC50 in series [5] was > 13.8 µM; in series [1], > 13.8 µM; in series [4], > 100 µM. In addition, in series [2], the half-life was 58.8 s. The CC50 stood at 13.8 µM with MT4 and 15.5 µM in the series with CEM-SS. The IC50 in series [3] was > 100 µM.

For `COC(=O)c1cc(/C(=C\CCN2CCOC2=O)c2ccc(OC)c(OC)c2)cc(C)c1OC`, the EC50 in series [5] was > 1.05 µM; in series [1], > 1.05 µM; in series [4], > 100 µM. For the same compound, the half-life in series [2] is 346 s. The CC50 was found to be 1.05 µM with MT4 and 0.49 µM in the series with CEM-SS. For the same compound, the IC50 in series [3] came out at 1 µM.

By EC50 is commonly meant the concentration needed to bring the measured effect to its halfway point. A word on the half-life: it is how long it takes for the measured level to halve. As usually defined, the CC50 is the concentration that lowers cell viability or growth by half. Higher therefore signals better tolerance by the cells. As usually defined, the IC50 is the concentration at which inhibition is half-maximal.
